Key:
[1] = Chemical stability of the compound in phosphate buffer at pH 7 assessed as compound remaining at 0.1 uM after 48 hrs by RP-HPLC analysis; assay type: physicochemical; conditions: read-out: Stability
Method in brief: (§1)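 Conjugates at 0.1 µM were incubated at 37 °C in 20 mM phosphate buffer at pH 2.0, 7.0 or 8.0. Intact conjugate was measured by RP-HPLC: RP18 column, methanol/0.05 mol/l KH2PO4 pH 3.0 (60:40), 1.0 ml/min, UV 256 nm, 25 °C. Results are % remaining, mean ± SD.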

[2] = Chemical stability of the compound in phosphate buffer at pH 7 assessed as compound remaining at 0.1 uM after 240 hrs by RP-HPLC analysis; assay type: physicochemical; conditions: read-out: Stability; method in brief: as §1
[3] = test system: Mus musculus; assay: Antiinflammatory activity in Kunming mouse assessed as inhibition of xylene-induced auricle tumefaction at 25 uM/kg, tid qd for 5 days relative to control; assay type: functional
Method in brief: (§2)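 Male Kunming mice (18–22 g), 10 per group, with 0.9% NaCl as the blank group. Dosing was once daily for 5 days (table footnote); the methods say t.i.d. Drug was given at molar equivalence to naproxen. 1 h after the last dose, a 7 mm xylene-soaked filter was held on the right ear for 30 s. Mice were killed 30 min later and 7 mm ear discs punched. Inhibition % = (1 − a/b)×100.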

[4] = Chemical stability of the compound in phosphate buffer at pH 8 assessed as compound remaining at 0.1 uM after 240 hrs by RP-HPLC analysis; assay type: physicochemical; conditions: read-out: Stability; method in brief: as §1
[5] = Chemical stability of the compound in phosphate buffer at pH 8 assessed as compound remaining at 0.1 uM after 48 hrs by RP-HPLC analysis; assay type: physicochemical; conditions: read-out: Stability; method in brief: as §1
[6] = Chemical stability of the compound in phosphate buffer at pH 2 assessed as compound remaining at 0.1 uM after 240 hrs by RP-HPLC analysis; assay type: physicochemical; conditions: read-out: Stability; method in brief: as §1
[7] = Chemical stability of the compound in phosphate buffer at pH 2 assessed as compound remaining at 0.1 uM after 48 hrs by RP-HPLC analysis; assay type: physicochemical; conditions: read-out: Stability; method in brief: as §1
[8] = test system: HEK293; assay: Cytotoxicity against HEK293 cells assessed as cell viability at 2 to 32 ug/ml after 24 hrs by MTT assay; assay type: cell-based; conditions: human, hek293, 24 h
Method in brief: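 HEK293 cells were seeded at 2500/well and grown 24 h before compound exposure. The figure legend gives 24 h exposure; the methods give 48 h. MTT (5 mg/ml) was then added for 2.5 h at 37 °C. Formazan was dissolved in DMSO and read at 570 nm. Viability is % of control cells, mean ± SD, n = 3.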

[9] = test system: Mus musculus; assay: Gastrointestinal toxicity in Kunming mouse assessed as ulcer index at 200 mg/kg, po after 4 hrs; assay type: organism-based; set-up: dose 200 mg/kg, route oral; conditions: in vivo
Method in brief: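 Kunming mice of either sex (18–22 g), 10 per group, were fasted 24 h. A 200 mg/kg oral dose was given as a suspension in 1% methylcellulose, and mice were killed after 4 h. Stomachs were fixed 30 min in 10% formaldehyde, opened along the greater curvature and lesion lengths measured under magnification. UI = summed lesion length (mm) per group divided by 10 animals.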

[10] = test system: Mus musculus; assay: Antiinflammatory activity in Kunming mouse assessed as inhibition of xylene-induced auricle tumefaction at 22.2 uM/kg, tid qd for 5 days relative to control; assay type: functional; method in brief: as §2

remaining at 48 h, 0.1 µM [1] [%]	remaining at 240 h, 0.1 µM [2] [%]	remaining at 240 h, 0.1 µM [4] [%]	remaining at 48 h, 0.1 µM [5] [%]	remaining at 240 h, 0.1 µM [6] [%]	remaining at 48 h, 0.1 µM [7] [%]	SMILES	inhibition (INH) [3] [%]	Activity [8]	UI [9]	inhibition (INH) [10] [%]
96.2	95.9	79.4	97.3	72.3	95.7	COc1ccc2cc(C(C)C(=O)OCCN(CCOC(=O)C(C)c3ccc4cc(OC)ccc4c3)CCC(=O)OCCN(CCOC(=O)CCN(CCOC(=O)C(C)c3ccc4cc(OC)ccc4c3)CCOC(=O)C(C)c3ccc4cc(OC)ccc4c3)CCC(=O)OCCN(CCOC(=O)CCN(CCOC(=O)CCN(CCOC(=O)C(C)c3ccc4cc(OC)ccc4c3)CCOC(=O)C(C)c3ccc4cc(OC)ccc4c3)CCOC(=O)CCN(CCOC(=O)C(C)c3ccc4cc(OC)ccc4c3)CCOC(=O)C(C)c3ccc4cc(OC)ccc4c3)CCC(=O)OCc3ccccc3)ccc2c1 (centres undefined)	39.62	Non-toxic	6.93	
						COc1ccc2cc([C@H](C)C(=O)O)ccc2c1 [NAPROXEN]		Non-toxic	8.26	
97.6	96.1	89.4	91.2	93.1	97.1	COc1ccc2cc(C(C)C(=O)NCCCCC(NC(=O)C(C)c3ccc4cc(OC)ccc4c3)C(=O)NCCCCC(NC(=O)C(CCCCNC(=O)C(C)c3ccc4cc(OC)ccc4c3)NC(=O)C(C)c3ccc4cc(OC)ccc4c3)C(=O)NCCCCC(NC(=O)C(CCCCNC(=O)C(CCCCNC(=O)C(C)c3ccc4cc(OC)ccc4c3)NC(=O)C(C)c3ccc4cc(OC)ccc4c3)NC(=O)C(CCCCNC(=O)C(C)c3ccc4cc(OC)ccc4c3)NC(=O)C(C)c3ccc4cc(OC)ccc4c3)C(=O)OCc3ccccc3)ccc2c1 (centres undefined)	48.18	Non-toxic	6.21	
99.1	98.4	79.4	94.5	89.9	97.2	COc1ccc2cc(C(C)C(=O)OCC(COC(=O)C(C)c3ccc4cc(OC)ccc4c3)(COC(=O)C(C)c3ccc4cc(OC)ccc4c3)NC(=O)CCC(=O)OCC(COC(=O)CCC(=O)NC(COC(=O)C(C)c3ccc4cc(OC)ccc4c3)(COC(=O)C(C)c3ccc4cc(OC)ccc4c3)COC(=O)C(C)c3ccc4cc(OC)ccc4c3)(COC(=O)CCC(=O)NC(COC(=O)C(C)c3ccc4cc(OC)ccc4c3)(COC(=O)C(C)c3ccc4cc(OC)ccc4c3)COC(=O)C(C)c3ccc4cc(OC)ccc4c3)NC(=O)OCc3ccccc3)ccc2c1 (centres undefined)		Non-toxic	5.94	49.64
